This passage reports Ki and IC50 results from ChEMBL document CHEMBL1121520, “Synthesis of analogues of the carboxyl protease inhibitor pepstatin. Effects of structure on inhibition of pepsin and renin” (J Med Chem, 1980).

Assay [1] has as its target Pepsin A (Sus scrofa, UniProt P00791). The assay can be described thus: Pepsin inhibition was measured using the synthetic heptapeptide substrate Phe-Gly-His-Phe-(N02)-Phe-Ala- Phe-OMe. A digest of the protocol:
(§1)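 Nitrophenylalanine-containing heptapeptide substrate hydrolysis by pepsin; run at five substrate and three inhibitor concentrations per analogue, with Ki calculated by a previously described method.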

Another assay addresses Renin (Sus scrofa). The assay can be described thus: Inhibition of renin was measured using hog kidney renin and the radiolabeled synthetic substrate, H-Ile-His-Pro-Phe-His-Leu-[14C]Leu-Val-Tyr-Ser-OH.
The target in assay [2] is Pepsin A (Homo sapiens, UniProt P0DJD9). In words: Pepsin inhibition using synthetic heptapeptide substrate Phe-Gly-His-Phe-(N02)-Phe-Ala- Phe-OMe. A digest of the protocol:
as §1

Pepsin A (Sus scrofa, UniProt P00791), sequence (P00791 whole entry): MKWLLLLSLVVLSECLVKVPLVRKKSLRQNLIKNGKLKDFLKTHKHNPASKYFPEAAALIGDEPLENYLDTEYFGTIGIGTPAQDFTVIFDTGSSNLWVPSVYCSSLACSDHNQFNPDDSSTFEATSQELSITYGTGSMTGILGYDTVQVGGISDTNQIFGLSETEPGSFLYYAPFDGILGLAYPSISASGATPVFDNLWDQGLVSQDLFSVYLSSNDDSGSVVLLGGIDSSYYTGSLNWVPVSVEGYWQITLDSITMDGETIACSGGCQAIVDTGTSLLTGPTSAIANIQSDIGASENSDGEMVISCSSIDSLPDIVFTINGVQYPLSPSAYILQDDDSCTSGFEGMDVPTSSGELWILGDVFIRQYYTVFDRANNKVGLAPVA
Pepsin A (Homo sapiens, UniProt P0DJD9), sequence (P0DJD9 whole entry): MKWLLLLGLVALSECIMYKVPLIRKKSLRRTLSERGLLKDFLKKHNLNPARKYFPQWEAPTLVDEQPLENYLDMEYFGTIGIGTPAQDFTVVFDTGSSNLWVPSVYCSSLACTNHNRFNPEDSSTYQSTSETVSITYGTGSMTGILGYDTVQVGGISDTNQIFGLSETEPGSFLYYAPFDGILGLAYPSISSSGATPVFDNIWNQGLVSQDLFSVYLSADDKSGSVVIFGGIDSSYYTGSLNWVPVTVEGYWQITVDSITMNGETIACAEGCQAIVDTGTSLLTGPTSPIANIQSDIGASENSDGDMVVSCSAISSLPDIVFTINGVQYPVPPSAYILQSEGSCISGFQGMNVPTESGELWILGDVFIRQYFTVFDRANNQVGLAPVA

For the molecule `CC(C)CC(=O)N[C@@H](C(=O)N[C@@H](CC(C)C)C(O)CC(N)=O)C(C)C` (stereo partly drawn), on Pepsin A [1], the Ki – broadly, the dissociation constant of the complex between target and ligand, obtained from inhibition or displacement – was around 1000 nM. Moreover, at Renin (Sus scrofa), the IC50 (as a rule, the point on the concentration scale where inhibition reaches its midpoint) is above 330000 nM.
`CC(C)CCNC(=O)[C@@H](C)NC(=O)C[C@H](O)C(CC(C)C)NC(=O)CC(C)C` (stereo partly drawn) gave a Ki on Pepsin A [1] of 350 nM. The IC50 at Renin (Sus scrofa) was above 330000 nM.
With `CC(C)CCNC(=O)[C@H](C)NC(=O)C[C@H](O)C(CC(C)C)NC(=O)[C@H](NC(=O)CC(C)C)C(C)C` (stereo partly drawn), the Ki on Pepsin A [1] turned out to be 1.1 nM.
In turn, `CC(C)CC(=O)N[C@@H](C(=O)N[C@@H](C(=O)NC(CC(C)C)[C@@H](O)CC(=O)N[C@H](C)C(=O)NC(CC(C)C)[C@@H](O)CO)C(C)C)C(C)C` (stereo partly drawn) registered a Ki at Pepsin A [1] of 0.0457 nM.
The same measure, in the same setting: then `CC(C)CCNC(=O)[C@H](C)NC(=O)C[C@H](O)NC(C(=O)[C@H](NC(=O)CC(C)C)C(C)C)c1ccccc1` (stereo partly drawn), with 0.9 nM.
`CC(C)CCNC(=O)[C@H](C)NC(=O)C[C@@H](O)C(CC(C)C)NC(=O)[C@H](NC(=O)CC(C)C)C(C)C` (stereo partly drawn): at Pepsin A [2], the affinity, expressed as Ki, was 3000 nM.
